This is an account of results in ChEMBL document CHEMBL5046259, “Cannabinoids Block Cellular Entry of SARS-CoV-2 and the Emerging Variants” (J Nat Prod, 2022).

As a reminder, the IC50 is the concentration that inhibits the measured activity by half.

≈ marks a conversion by molar mass, not a printed value.

Common to all, as to assay type: functional, organism-based
The test system of experiment [1] is SARS-CoV-2. The experiment is described as follows: Antiviral activity against pseudovirus SARS-CoV-2 spike protein infected in HEK293T cells overexpressing ACE2 assessed as inhibition on pseudovirus infection incubated for 45 hrs by fluorescence microscopy. The conditions noted are these: Severe acute respiratory syndrome coronavirus 2, HEK-293T. The method in brief:
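293T-ACE2 cells were seeded at 10 000 per well. Spike-pseudotyped lentivirus carrying a GFP reporter was mixed with 2-fold serial dilutions of compound (in DMSO) or vehicle for 1 h at 37 °C, then added to cells with 5 μg/mL Polybrene. After 44 h, cells were fixed and DAPI-stained. Total GFP area was normalized to DAPI and to vehicle (n = 3). IC50 came from a three-parameter logistic fit.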

Experiment [2] concerns SARS-CoV-2. The experiment is described as follows: Antiviral activity against SARS-CoV-2 variant B.1.1.7 strain infected in African green monkey Vero E6 cells assessed as inhibition of viral entry incubated for 1 hr proir to infection and measured after 48 hrs by Focus forming assay. The conditions noted are these: Severe acute respiratory syndrome coronavirus 2, B.1.1.7, Vero C1008.

Experiment [3] has as its system SARS-CoV-2. The experiment is described as follows: Antiviral activity against SARS-CoV-2 variant B.1.351 strain infected in African green monkey Vero E6 cells assessed as inhibition of viral entry incubated for 1 hr prior to infection and measured after 48 hrs by Focus forming assay. Conditions: Severe acute respiratory syndrome coronavirus 2, B.1.351, Vero C1008.

Take `CCCCCc1cc(O)c(C/C=C(\C)CCC=C(C)C)c(O)c1C(=O)O` [CANNABIGEROLIC ACID]: the values for the IC50 in experiment [1], in experiment [2] and in experiment [3] were 8.4 µg/mL (≈ 23.3 µM), 26 µg/mL (≈ 72.1 µM) and 35 µg/mL (≈ 97.1 µM), respectively.
The like results for `C=C(C)[C@@H]1CCC(C)=C[C@H]1c1c(O)cc(CCCCC)c(C(=O)O)c1O` [CANNABIDIOLIC ACID] were, in that order, 7.7 µg/mL (≈ 21.5 µM), 11 µg/mL (≈ 30.7 µM) and 19 µg/mL (≈ 53 µM).
